Compounds with a hit are over-represented: about 3.5% of the library has one in this group of screens.
AHR activator = activators of human aryl hydrocarbon receptor. AHR-responsive luciferase reporter cells, luminescence. AID 2796. P35869. actives 2.5% (n = 320,000). activation, % at 5 µM; in the data active = activation above about 47%;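 also: 0% = vehicle wells and 100% = reference agonist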
Target sequence (P35869 whole entry, looked up): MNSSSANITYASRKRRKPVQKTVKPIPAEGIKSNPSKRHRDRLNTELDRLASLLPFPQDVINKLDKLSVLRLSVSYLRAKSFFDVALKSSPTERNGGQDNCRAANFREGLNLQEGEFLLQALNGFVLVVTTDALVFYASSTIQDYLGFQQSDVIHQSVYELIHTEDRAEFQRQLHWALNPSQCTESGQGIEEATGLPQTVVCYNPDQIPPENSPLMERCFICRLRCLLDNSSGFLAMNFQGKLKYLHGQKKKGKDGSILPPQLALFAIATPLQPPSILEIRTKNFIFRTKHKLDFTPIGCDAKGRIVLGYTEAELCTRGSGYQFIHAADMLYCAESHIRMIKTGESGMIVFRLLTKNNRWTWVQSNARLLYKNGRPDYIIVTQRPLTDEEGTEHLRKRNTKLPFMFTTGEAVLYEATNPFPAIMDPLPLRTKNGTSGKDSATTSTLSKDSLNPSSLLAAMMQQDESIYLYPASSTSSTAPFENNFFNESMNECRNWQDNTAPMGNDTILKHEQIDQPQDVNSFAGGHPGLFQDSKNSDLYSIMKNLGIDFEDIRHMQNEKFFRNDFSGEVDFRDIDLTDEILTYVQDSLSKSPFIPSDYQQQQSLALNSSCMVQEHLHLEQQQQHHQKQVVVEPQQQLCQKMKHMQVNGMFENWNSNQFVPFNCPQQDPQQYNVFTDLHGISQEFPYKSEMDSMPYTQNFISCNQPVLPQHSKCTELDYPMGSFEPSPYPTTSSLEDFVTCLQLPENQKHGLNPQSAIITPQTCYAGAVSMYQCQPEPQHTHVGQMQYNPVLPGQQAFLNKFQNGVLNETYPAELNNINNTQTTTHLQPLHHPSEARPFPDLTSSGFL
hK5 inh = kallikrein 5 (human) inhibition; Q9Y337; recombinant hK5, fluorogenic AMC substrate cleavage; inhibition, % at 5 µM; actives 0.59% (n = 210,000);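 active = inhibition of 40% or more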;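 also: 0% = enzyme controls without compound and 100% = no-enzyme blanks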
STAT3 act = increases IL-6 driven STAT3 reporter signal. U3A cells, IL-6 STAT3-luciferase reporter, luminescence; 100% = signal with IL-6 EC80 alone. AID 871. activation (% of control), % at 5.6 µM. actives 0.91% (n = 190,000);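 active = activation above the screen-wide mean of compound activation plus 3 SD, cut at about 130% in these data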;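 also: 0% = background luminescence of wells with medium and substrate only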
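Test system: Human STAT1-deficient U3A cells with stable STAT3-luciferase reporter | Also added: Interleukin-6, 33 ng/mL | Timing: Compound pre-incubation 1 h before IL-6, then 6 h stimulation at 37 °C | Technique: Luciferase reporter luminescence | Read-out: Percent of IL-6-only median luminescence | Benchmarks: IL-6-only wells as 100% reference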
FXIa inh 1536 = blocks human coagulation factor XIa protease activity; P03951; purified FXIa, Boc-Glu-Ala-Arg-AMC fluorogenic substrate; inhibition, % at 5 µM; actives 0.14% (n = 220,000); AID 798;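 active = inhibition of at least 40%; inactive = inhibition below 40%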;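 also: fluorescence of freed AMC excited at 355 nm; 0% = enzyme without compound and 100% = no enzyme blank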
Thrombin inh = inhibitors of human thrombin; AID 1046; actives 0.26% (n = 220,000); inhibition, % at 5 µM; alpha-thrombin, Boc-VPR-AMC fluorogenic substrate cleavage;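 active = inhibition at or above 40%; inactive = inhibition below 40%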;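 also: 0% = enzyme with no compound and 100% = wells without enzyme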
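System: Human alpha-thrombin protein | Medium: pH 7.5 Tris (50 mM) with NaCl 150 mM, Tween 20 0.05% | Times: Enzyme reaction carried out at room temperature | Detection: AMC fluorescence, 355/460 nm | Evaluation: Percent inhibition scaled between no-compound controls and no-enzyme blanks | Benchmarks: Enzyme without compound as high, wells lacking enzyme as low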
FXIIa inh 1536 = inhibitors of human coagulation factor XIIa. AID 800. purified FXIIa, Boc-QGR-AMC fluorogenic substrate, 2 h. inhibition, % at 5 µM. actives 0.3% (n = 220,000); in the data active = inhibition above about 40%;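 also: 0% = enzyme with no compound and 100% = blank without enzyme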
Numbers without * were called inactive; nt = not tested or not shown.

SMILES | AHR activator | hK5 inh | STAT3 act | FXIa inh 1536 | Thrombin inh | FXIIa inh 1536
Cc1ccc(-c2nc(Nc3ccc(O)cc3)c3ccccc3n2)cc1 | 54* | nt | nt | nt | nt | nt
C[C@H](CO)N1C[C@H](C)[C@@H](CN(C)S(=O)(=O)c2ccccc2)Oc2c(NC(=O)NC3CCCCC3)cccc2C1=O | 2 | nt | nt | nt | nt | nt
O=C(NC(=S)N1CCCc2ccccc21)c1ccc(Cl)cc1 | 44 | -18 | 142* | -8 | -9 | -3
Fc1ccc(NC(=S)NNc2ncc(C(F)(F)F)cc2Cl)c(F)c1 | 11 | -3 | 49 | 4 | 3 | 8
Cc1cccc(-c2cc3c(N=O)c4ccccc4c-3n[nH]2)c1 | 127* | 8 | 62 | 6 | -2 | 6
O=C(CNC(=O)c1ccccn1)N/N=C/c1ccc2c(c1)OCO2 | 68* | 2 | 94 | -2 | -6 | 7
Cc1sc2nc(-c3ccncc3)[nH]c(=O)c2c1-c1ccccc1 | 54* | -21 | 103 | -8 | -8 | 0
CCn1c(SCC(=O)c2ccc3ccccc3c2)nnc1-c1ccco1 | 78* | -8 | 92 | -6 | -7 | -1
Nc1ccc2nc(-c3cc(Cl)c(N)c(Cl)c3)[nH]c2c1 | 39 | -8 | 83 | 7 | -1 | 8
COc1cccc(OC)c1-c1nn2c(-c3ccco3)nnc2s1 | 7 | 45* | 98 | 8 | 38 | 45*
C/C(Cc1ccccc1)=N\NC(=O)CNC(=O)c1ccc(Cl)cc1Cl | 1 | 78* | nt | 12 | 4 | 86*
CCOC(=O)c1[nH]c(C)c(C(=O)OCC(=O)N2CC(=O)Nc3ccccc32)c1C | 5 | 42* | 94 | 8 | 8 | 29
Cn1c(-c2cccc([N+](=O)[O-])c2)cnc1NCc1ccc(C#N)cc1 | -4 | -6 | 96 | -2 | 5 | 4
O=C(CSc1n[nH]c(-c2cccnc2)n1)Nc1ccccc1C(F)(F)F | 1 | nt | nt | nt | nt | nt
CCn1cc(C(=O)N2CCc3ccccc32)c(=O)c2cc(S(=O)(=O)N3CCCC3)ccc21 | 17 | -6 | 133* | 4 | -4 | 12
O=C(Nc1ccc(N2CCOCC2)cc1)c1cnsn1 | nt | 51* | 31 | 2 | 13 | 6
COc1ccc(N2C(=O)CN=C2Nc2nc(C)cc(C)n2)cc1 | 76* | 6 | 106 | 9 | 1 | 15
COCCCn1c(=O)c2sccc2n2c(CCCC(=O)NCc3ccc(OC)cc3)nnc12 | 0 | nt | nt | nt | nt | nt
O=C(C1CCCCC1)N1CCC(c2nc3ccccc3[nH]2)CC1 | 0 | 71* | 104 | -1 | 18 | 13
COc1cccc(OC)c1OCCCN1CCC(Cc2ccccc2)CC1 | -1 | nt | nt | nt | nt | nt
CSc1ccc(/C=C/C(=O)c2ccc(NC(=O)C(C)C)cc2)cc1 | 3 | -4 | 94 | -2 | -5 | 1
CCOC(=O)c1nnc(-c2cccs2)nc1NC(C)C | 7 | 115* | 96 | 0 | 4 | 2
CCCNc1nc(Nc2ccc(C)c(Cl)c2)c2cnn(C)c2n1 | 64* | nt | nt | nt | nt | nt
N#Cc1ccccc1S(=O)(=O)N1CCN(C(=O)CN2C(=O)NC3(CCCC3)C2=O)CC1 | 0 | nt | nt | nt | nt | nt
c1ccc(-c2nc(NCCCn3ccnc3)c3oc4ccccc4c3n2)cc1 | 82* | -3 | 96 | 12 | 3 | 19
SMILES | AHR activator | hK5 inh | STAT3 act | FXIa inh 1536 | Thrombin inh | FXIIa inh 1536
CCC(C(=O)NC(C)(C)C)N(Cc1ccco1)C(=O)CNS(=O)(=O)c1ccc(OC)cc1 (stereo unspecified) | -1 | nt | nt | nt | nt | nt
Cn1nc(C(F)(F)F)cc1C(=O)Nc1ccc(Cl)cc1 | 69* | 10 | nt | -17 | -5 | 0
CCOC(=O)c1ccc(NC(=O)C2CCCN(c3cnccn3)C2)cc1 (stereo unspecified) | 63* | nt | nt | nt | nt | nt
COc1ccc(N(CC(O)Cn2c3ccccc3c3ccccc32)S(=O)(=O)c2ccccc2)cc1 (stereo unspecified) | 55* | 5 | 94 | 5 | 6 | 7
Cc1cccc(-c2nc(NCCCN3CCOCC3)c3ccccc3n2)c1 | 52* | -11 | 112 | 2 | 0 | 12
Fc1ccccc1N1CCN(Cc2nc(-c3ccc(Cl)cc3Cl)no2)CC1 | 1 | 56* | 101 | 22 | 25 | 33
O=C(CCS(=O)(=O)c1ccccc1)NNC(=O)CSc1ccccc1F | 3 | nt | nt | nt | nt | nt
O=c1[nH]c(CN2CCN(c3ccc(O)cc3)CC2)nc2scc(-c3ccc(Cl)cc3)c12 | 6 | -15 | 90 | -4 | -8 | 5
O=C(c1cccc(F)c1F)N1CCCc2ccccc21 | 51* | nt | nt | nt | nt | nt
C=CCn1c2ccccc2c2nnc(SCN3C(=O)c4ccccc4C3=O)nc21 | 78* | 8 | 107 | 4 | 0 | 19
CCOC(=O)NCCc1c(C)nc2c(c(C)nn2C(C)(C)C)c1C | 5 | 1 | 100 | 1 | 1 | 12
CC(NC(=O)c1cc2cc(F)ccc2[nH]1)c1ccccc1 (stereo unspecified) | 53* | nt | nt | nt | nt | nt
O=C(N/N=C\c1cccc(Cl)c1)c1ccc(Cn2cc(Br)c([N+](=O)[O-])n2)o1 | 28 | -8 | 102 | 10 | -3 | 11
Cc1cc2nc(-c3cccnc3SCC(=O)NCc3ccco3)[nH]c2cc1C | 64* | 3 | 84 | -7 | -4 | -5
CN(C(=O)COC(=O)c1ccc2c(=O)n3c(nc2c1)CCC3)c1ccccc1 | 1 | -17 | 92 | 7 | -5 | 15
Cc1cccc2nc3ccccc3nc12 | 1 | 20 | 95 | 3 | 2 | 15
COc1ccc(-c2oc3ccccc3c2C(=O)OCc2ccccc2)cc1 | 18 | nt | nt | nt | nt | nt
O=C(NCCC(NS(=O)(=O)OCC(Cl)(Cl)Cl)c1ccccc1)C(F)(F)F (stereo unspecified) | 2 | nt | nt | nt | nt | nt
Cc1ccccc1Nc1nnc(SCc2nc3ccccc3c(=O)[nH]2)s1 | 5 | -21 | 91 | -8 | -3 | -8
COc1ccc(CCNc2nc(-c3ccncc3)cs2)cc1OC | 66* | 0 | nt | -1 | -4 | 3
O=C(CSc1ccc2nnc(-c3ccccn3)n2n1)Nc1ccc2c(c1)OCCO2 | -9 | -1 | 96 | 4 | 1 | 11
Cn1c(-c2ccsc2)c(-c2cccs2)c2cc(-c3ccc4cc[nH]c4c3)ccc21 | 66* | nt | nt | nt | nt | nt
COC(=O)c1c(C)oc(C)c(C(=O)OC)c1=O | 5 | 74* | 107 | 11 | 17 | 21
O=C(N/N=C/c1cc([N+](=O)[O-])ccc1Cl)c1cnccn1 | 25 | -2 | 105 | -1 | -13 | 8
O=C(NCCc1ccc2c(c1)OCCO2)c1ccc(F)cc1 | -2 | -5 | 91 | 6 | -1 | 17
COc1ccccc1C(=O)NC(=S)Nc1ccc(N2CCCC2)cc1 | 85* | -22 | 87 | 9 | -3 | 6
O=C(Nc1ccc(F)cc1)Nc1ccc([N+](=O)[O-])cn1 | 2 | 3 | 78 | 4 | -8 | 10

Screening data: PubChem BioAssay, several laboratories
